Experimental findings from ChEMBL document CHEMBL1154139, “Isolation of aerucyclamides C and D and structure revision of microcyclamide 7806A: heterocyclic ribosomal peptides from Microcystis aeruginosa PCC 7806 and their antiparasite evaluation” (J Nat Prod, 2008) are described below.

SMILES strings stand for the structures.

One may read the IC50 as the midpoint of a concentration-inhibition curve. The LC50 is the concentration that kills 50% of the test population. Lower therefore signals a more lethal substance.

Assay [1] has as its system Trypanosoma brucei rhodesiense. The experiment in a line: Antitrypanosomal activity against Trypanosoma brucei rhodesiense STIB900 by fluorescence assay. Format: functional, organism-based.
A further assay concerns L6. The experiment in a line: Cytotoxicity against rat L6 cells. It is filed as cell-based. The procedure, abridged: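 Rat skeletal myoblasts (L-6) grown in RPMI 1640 with 10% FBS and 2 mM L-glutamine, exposed to serial dilutions 90 to 0.123 µg/mL at 37 °C, 5% CO2. Alamar Blue (resazurin) read-out by fluorescence (ex 536/em 588 nm) as percent of control cultures; IC50 from sigmoidal inhibition curves.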

Assay [2] relates to Plasmodium falciparum. In words: Antiplasmodial activity against chloroquine-resistant Plasmodium falciparum K1 assessed as [3H]hypoxanthine incorporation after 48 hrs by beta-plate liquid scintillation counting. Format: functional, organism-based. The procedure, abridged:
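K1 strain (chloroquine- and pyrimethamine-resistant) in infected human red blood cells, RPMI 1640 with 5% Albumax, exposed to serial dilutions for 48 h at 37 °C under reduced oxygen. 0.5 µCi [3H]-hypoxanthine then added for a further 24 h. Cells harvested onto glass-fiber filters and counted. CPM expressed as % of untreated controls, IC50 taken from sigmoidal curves. Run in duplicate, repeated once.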

A further assay deals with Thamnocephalus platyurus. In words: Cytotoxicity against Thamnocephalus platyurus. It is filed as functional. The method, boiled down: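 Instar II-III larvae hatched from cysts, tested in multiwell plates at six concentrations from 1 to 100 µM, in triplicate. Value derived by nonlinear regression.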
Another assay has as its system MCF7. In words: Cytotoxicity against human MCF7 cells. Format: cell-based.
Assay [3] has as its system Plasmodium falciparum. The experiment in a line: Antiplasmodial activity against Plasmodium falciparum W2. It is filed as functional, organism-based.

For the molecule `CC[C@H](C)[C@@H]1NC(=O)[C@H]2CSC(=N2)[C@@H]([C@@H](C)CC)NC(=O)c2csc(n2)CNC(=O)[C@H]2N=C1O[C@@H]2C` [AERUCYCLAMIDE A], the results for the IC50 (in assay [1]; in the assay on L6; with Plasmodium falciparum [2]) were 56.3 µM, above 168 µM and 5 µM, respectively.
The corresponding values for `CC[C@H](C)[C@@H]1NC(=O)c2csc(n2)[C@@H]([C@@H](C)CC)NC(=O)c2csc(n2)CNC(=O)[C@H]2N=C1O[C@@H]2C` [AERUCYCLAMIDE B] are 15.9 µM, 120 µM and 0.7 µM.
Consider `CC[C@H](C)[C@H]1NC(=O)c2coc(n2)[C@H](C(C)C)NC(=O)[C@H]2N=C(O[C@@H]2C)[C@H](C)NC(=O)c2csc1n2` [AERUCYCLAMIDE C], for which, in the assay with Thamnocephalus platyurus, the median lethal concentration (LC50) was 70.5 µM. The IC50 in assay [1] worked out at 9.2 µM; in the assay with L6, 106 µM; in the assay on Plasmodium falciparum [2], 2.3 µM.
As to `CSCC[C@@H]1NC(=O)c2csc(n2)CNC(=O)[C@H]2N=C(O[C@@H]2C)[C@H](Cc2ccccc2)NC(=O)[C@@H]2CSC1=N2` [AERUCYCLAMIDE D], the values for the 50% inhibitory concentration (IC50) (in assay [1]; in the assay with L6; with Plasmodium falciparum [2]) were 50.1 µM, above 153 µM and 6.3 µM, respectively.
`Cc1oc2nc1C(=O)N[C@H](C)c1nc(cs1)C(=O)N[C@H](C(C)C)c1nc(cs1)C(=O)N[C@@H]2C` [VENTURAMIDE A]: the values for the IC50 in the assay with MCF7 and in the assay on Plasmodium falciparum [3] were 13.1 µM and 8.2 µM, respectively.
On to `Cc1oc2nc1C(=O)N[C@H]([C@@H](C)O)c1nc(cs1)C(=O)N[C@H](C(C)C)c1nc(cs1)C(=O)N[C@@H]2C` [VENTURAMIDE B], for which the half-maximal inhibitory concentration (IC50) is above 54 µM in the assay on MCF7 and 5.2 µM in the assay on Plasmodium falciparum [3].
